Measurements: ChEMBL document CHEMBL4513216, “Probing the Open Global Health Chemical Diversity Library for Multistage-Active Starting Points for Next-Generation Antimalarials” (ACS Infect Dis, 2020)

Assay: Toxicity liver stage against HepG2, at 10uM
Format: cell-based
Design: test concentration 10 uM, cell line HepG2-A16-CD81EGFP
Settings: human, HepG2-A16-CD81EGFP cells; read-out: INHIBITION
Outline: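 Uninfected HepG2-A16-CD81EGFP cells, 3 × 10^3 per well, 1536-well, plated on prespotted compound at 10 μM final, parasite-free screening media added to match infected plates; puromycin 10 μM positive, DMSO 0.5% negative; run in parallel with 48 h PbLuc assay at 37 °C, 5% CO2; viability by CellTiter-Glo luminescence, normalized to controls.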

Row | SMILES | cytotoxicity at 10 µM [%]
1 | CCOC(=O)c1cnn(-c2cc(Oc3ccccc3)ncn2)c1N | 2.93
2 | CN(Cc1ccc(F)cc1)Cc1nc(-c2cnccn2)no1 | 1.27
3 | COc1ccc(O[C@H]2COCCN(C(=O)c3ccno3)C2)cc1 | -2.41
4 | CC[C@H]1CN(S(C)(=O)=O)CC[C@H]1CC(=O)NCCSC | 3.45
5 | Cc1occc(=O)c1OCC(=O)N1CCN(c2ccccc2)CC1 | -2.88
6 | CCN1C(=O)CCC12CCCN(S(=O)(=O)c1cccc(C)c1)CC2 (stereo not given) | -4.54
7 | CC(C)N1[C@@H](C(=O)NCC2CC2)C[C@@H]2CN(Cc3ccco3)C[C@@H]21 | 3.41
8 | COCCNC(=O)C1CN(C(N)=O)Cc2ccnn2C1 (stereo not given) | 0.0039
9 | CNC(=O)CCc1cc(C2CCCCN2C)nc(C)n1 (stereo not given) | -0.956
10 | CN(CCn1cncc1-c1cnc(N2CCOCC2)nc1)C1CCCC1 | 7.25
11 | CO[C@@H]1CCC[C@@H](N(C)C(=O)c2cn3cc(C)ccc3n2)[C@H]1O | 0.829
12 | CC(c1ccco1)N(C(=O)c1cccc(C#N)c1)C1CC1 (stereo not given) | 1.18
13 | CC(OCc1ccccc1)C(=O)NC1CCN(CC(N)=O)CC1 (stereo not given) | -3.45
14 | O=c1[nH]c(C2CCOC2)nc2cc(F)c(F)cc12 (stereo not given) | 9.66
15 | Cn1cc(C2(C)CN(c3ncccc3C#N)CCO2)cn1 (stereo not given) | 4.48
16 | CCCS(=O)(=O)N1CCC(NCc2c(C)nn(C)c2OC)CC1 | 7.01
17 | CN(Cc1nnc(C2CC2)n1C)C1CCN(Cc2ccccc2)C1 (stereo not given) | -4.45
18 | O=C(Cc1cccc(Cl)c1)Nc1cnccc1SCCCO | -7.04
19 | O=C(NCc1ccncc1)N1CCSCC1CCO (stereo not given) | 2.3
20 | O=C(C[S+]([O-])Cc1c(F)cccc1Cl)N1CCc2sccc2C1 (stereo not given) | -0.784
21 | COc1c(CNC(C)C(=O)NC2CCCC2)c(C(C)C)nn1C (stereo not given) | -1.08
22 | COc1ccc(CN(C)CC(=O)Nc2ccc3[nH]c(=O)[nH]c3c2)cc1F | 5.97
23 | Cc1[nH]ncc1C(=O)NCC(CO)Cc1ccc(Cl)cc1 (stereo not given) | -0.0785

Row | SMILES | cytotoxicity at 10 µM [%]
24 | CC(C)CNc1nnc(SC(C(=O)NCc2cccnc2)C(C)C)s1 (stereo not given) | -5.9
25 | CC(C)(C)C(O)CN1CCN(CCOCC(F)(F)F)CC1 (stereo not given) | -2.02
26 | Cc1ccc(C)n1-c1c(C(=O)NCC(C)N(C)C)cnn1C (stereo not given) | 15.9
27 | c1csc(N2CCN(Cc3nnnn3C3CC3)CC2)n1 | 8.96
28 | CCN(C)CC1CCN(C(=O)Nc2ccc(-c3cc[nH]n3)cc2)C1 (stereo not given) | -6.25
29 | O=S(=O)(NCCc1c[nH]c2ccc(F)cc12)C1CCOCC1 | 4.13
30 | COc1ccc(OC)c(CNc2nnc(C(C)(C)C)o2)c1 | -6.1
31 | CC(Cn1cccn1)NCc1csc(-c2ccc3c(c2)OCO3)n1 (stereo not given) | -26
32 | c1ccc2c(N3CCCCC3Cn3cncn3)ncnc2c1 (stereo not given) | 4.16
33 | CC(C)(C)c1nnc(CN2CCN(S(C)(=O)=O)CC2)o1 | -4.32
34 | CCc1nc(C)sc1CN1CC[C@@](O)(C2CCOCC2)[C@H](C)C1 | 1.71
35 | CN(C)C(Cn1ccnc1-c1nccn1C)c1ccccc1Cl (stereo not given) | -0.0184
36 | Cc1nc(C(C)Nc2ncnc3c2CCNCC3)c(C)s1 (stereo not given) | -6.64
37 | CCN1CCC2(CCC1=O)CN(C1CCOCC1)CCN2C (stereo not given) | -1.14
38 | Cc1nc[nH]c1-c1nnc(SCC(=O)O)n1-c1ccccc1C(F)(F)F | 0.0448
39 | CCNc1nc(C)c(C(=O)N2CCN(c3ncccc3C)CC2)s1 | 3.77
40 | CCN1CCCC1CNC(=O)c1cc(COc2ccccc2F)[nH]n1 (stereo not given) | -4.17
41 | CC(C)c1ccc(OCC(=O)N(C)C)cc1 | -2.82
42 | CN(C)c1ccc(CCNC(=O)C2CCC(=O)N(C3CCCC3)C2)cc1 (stereo not given) | 20.8
43 | Cc1ccc([C@@H]2CN(S(=O)(=O)N(C)C)C[C@H]2N(C)C)cc1 | 2.47
44 | O=C(c1ccccc1)N1CCOC2(CCN(Cc3cccs3)CC2)C1 | 0.64
45 | CC[C@@H]1N(Cc2ccoc2)CCC[C@]12CCC(=O)N2CCOC | 11
